Assay: Toxicity liver stage against HepG2, at 10uM
Assay type: cell-based
Parameters: test concentration 10 uM, cell line HepG2-A16-CD81EGFP
Conditions: human, HepG2-A16-CD81EGFP cells; read-out: INHIBITION
Method in brief: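 Uninfected HepG2-A16-CD81EGFP cells, 3 × 10^3 per well, 1536-well, plated on prespotted compound at 10 μM final, parasite-free screening media added to match infected plates; puromycin 10 μM positive, DMSO 0.5% negative; run in parallel with 48 h PbLuc assay at 37 °C, 5% CO2; viability by CellTiter-Glo luminescence, normalized to controls.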

In the case of O=C(NCc1ccc(Cl)cc1)[C@@H]1Cc2[nH]cnc2CN1CC1CC1, the cytotoxicity at 10 µM is reported as 3.67%.
For Cn1nc(-c2cccs2)cc1[C@H]1CN2CC[C@H]1C[C@@H]2CNS(C)(=O)=O, the cytotoxicity at 10 µM was -1.39%.
In the case of COc1ccc(CC(=O)Nc2ccc3ncn(C(C)C)c(=O)c3c2)cc1, the cytotoxicity at 10 µM is reported as 3.97%.
For Cc1cccc(CN2C[C@@H]3CN(C(=O)c4cnccn4)C[C@@H]3C2=O)c1, the cytotoxicity at 10 µM was 2.43%.
In the case of CC(C)NC(=O)C1CN(C(=O)CCc2ccccc2)CC12CCOCC2 (configuration not stated), the cytotoxicity at 10 µM is reported as -3%.
With CCOc1ccc(NC(=O)Cn2cc(I)cn2)cc1 the cytotoxicity at 10 µM was 9.84%.
In the case of Cc1ccsc1C(=O)N1CC(C(=O)NCC2CC2)C2(CCOCC2)C1 (configuration not stated), the cytotoxicity at 10 µM is reported as 0.955%.
In the case of CCN(CC)C(=O)c1ccn(COc2c(Cl)cccc2Cl)n1, the cytotoxicity at 10 µM is reported as 11.6%.
Work on Cc1nn(C)c(C)c1CN1CCN(CC2(O)CCCN(C)C2)CC1 (configuration not stated) yielded a cytotoxicity at 10 µM of 9.07%.
With COCCCNC(=O)CCn1ncc2c(Cl)cccc21 the cytotoxicity at 10 µM was 7.72%.
Molecule CCn1nc(C)cc1NC(=O)CCn1nc(C)c2ccccc21 has a cytotoxicity at 10 µM of 4.98%.
In the case of CCN(CC)C(=O)c1cc(C2(C)CCN(C(C)=O)CC2)nc(C)n1, the cytotoxicity at 10 µM is reported as 5.27%.
Work on CN1CCc2nc3cc(C(=O)NCc4cccs4)ccc3c(=O)n2CC1 yielded a cytotoxicity at 10 µM of 0.207%.
Cc1cc2nccc(C3CCN(C(=O)c4ccccc4F)CC3)n2n1 gave a cytotoxicity at 10 µM of 1.16%.
Cc1ncsc1CN1CCOC(C)(C(=O)N(C)C)C1 (configuration not stated) showed a cytotoxicity at 10 µM of 12.1%.
For CCS(=O)(=O)N1CCC(n2nc(-c3cc(C)oc3C)ccc2=O)CC1, the cytotoxicity at 10 µM was 8.82%.
Molecule COc1cccc(-c2nccc(C3CCCN3C)n2)c1 (configuration not stated) has a cytotoxicity at 10 µM of 9.27%.
CC(C)C1=NOC2(CCN(C(=O)C3CCCC3)CC2)C1 gave a cytotoxicity at 10 µM of 6.69%.
OC1(CNc2ccccc2)CCNCC1 showed a cytotoxicity at 10 µM of -1.9%.
For O=C(COc1ccc(Cl)cc1)NCc1nncn1C1CC1, the cytotoxicity at 10 µM was 7.67%.
With CCc1cc(CNC(=O)c2cc(NC(=O)C(C)C)ccc2Cl)[nH]n1 the cytotoxicity at 10 µM was 9.36%.
O=C(C(c1ccccc1)S(=O)(=O)c1ccccc1)N1CCCCC1 (configuration not stated) showed a cytotoxicity at 10 µM of -6.01%.
For NC(=O)CC1CCN(S(=O)(=O)c2cnn(-c3ccccc3)c2)CC1, the cytotoxicity at 10 µM was 12%.
Molecule CS(=O)(=O)CCCN1CCN(C(C#N)c2ccccc2)CC1 (configuration not stated) has a cytotoxicity at 10 µM of -3.14%.
Work on CN(Cc1ccccn1)C(=O)CNC(=O)N1CCc2ccccc2C1 yielded a cytotoxicity at 10 µM of 2.8%.
In the case of COc1ccc(CN(C)C(=O)CN2CC(n3cccn3)C2)cc1F, the cytotoxicity at 10 µM is reported as -0.717%.
Work on Cc1cccnc1NC(=O)c1ccc(F)c(S(=O)(=O)NC2CC2)c1 yielded a cytotoxicity at 10 µM of 1.77%.
With CC(C)COc1cncc(N(C)C2CCN(c3ncccn3)CC2)n1 the cytotoxicity at 10 µM was 0.583%.
In the case of Cc1cc(C2CCCN(C(=O)COc3ccccc3F)C2)n[nH]1 (configuration not stated), the cytotoxicity at 10 µM is reported as 7.45%.
Molecule CCn1cnnc1CNC(=O)N(C)Cc1ccc(Cl)cc1Cl has a cytotoxicity at 10 µM of -17.7%.
Work on COC(=O)N1CCCC(NC(=O)NCc2nc(C)cs2)C1 (configuration not stated) yielded a cytotoxicity at 10 µM of 7.25%.
Molecule CN1CCN(CC2CCN(C(=O)CCC3CCCCC3)CC2)CC1 has a cytotoxicity at 10 µM of -3.68%.
Work on Cc1oc(CN(C)C(=O)c2ccc(Br)cc2)cc1C(=O)O yielded a cytotoxicity at 10 µM of 5.5%.
For CC(SCc1ccc(Br)c2cccnc12)C(N)=O (configuration not stated), the cytotoxicity at 10 µM was 1.67%.
CN(Cc1ncnn1C)C(=O)Nc1ccc(OC(F)F)cc1 gave a cytotoxicity at 10 µM of -0.778%.
Molecule Clc1cccc(CNc2cnn(CCN3CCCCC3)c2)c1 has a cytotoxicity at 10 µM of 0.889%.
Molecule Cc1nn(C)c2ncc(CN3CCN(Cc4ccco4)CC3)cc12 has a cytotoxicity at 10 µM of 0.243%.
Work on CC(C)(C)NC(=O)CNC(=O)CCc1ccccc1Br yielded a cytotoxicity at 10 µM of 3.09%.
Molecule CN(C)CC(=O)N1CCC2(CCN(Cc3ccccn3)C2=O)C1 (configuration not stated) has a cytotoxicity at 10 µM of 1.23%.
Molecule CC1(C)CC1(C(=O)N1CC(c2cccnc2)C1)c1ccc(F)cc1 (configuration not stated) has a cytotoxicity at 10 µM of -9.41%.
Molecule COc1ccc(-n2cccn2)c(CN2CCC(O)(CO)CC2)c1 has a cytotoxicity at 10 µM of 3.4%.
O=C1NCCCc2[nH]c(Cc3ccc(F)cc3)nc21 showed a cytotoxicity at 10 µM of -20.9%.
For CNc1nc(C(=O)N2CCCCC2c2ccc(CN(C)C)cc2)cs1 (configuration not stated), the cytotoxicity at 10 µM was -2.86%.
Molecule CSCc1nc(CCNC(=O)C(N)c2c(C)n[nH]c2C)cs1 (configuration not stated) has a cytotoxicity at 10 µM of -3.95%.
With CC1(C)Cc2c(cnn2-c2ccccc2)C(NC2CCSCC2)C1 (configuration not stated) the cytotoxicity at 10 µM was -186%.
With CNc1ccc(Cl)cc1C(=O)N1CCC(Cn2cc(CN)nn2)CC1 the cytotoxicity at 10 µM was -2.37%.
In the case of CN(C)CCn1ccnc1C1CCN(C(=O)CCc2cccnc2)CC1, the cytotoxicity at 10 µM is reported as -2.21%.
Work on CCCc1nnc(N2CCC(N3CCN(CCO)CC3)CC2)o1 yielded a cytotoxicity at 10 µM of -4.95%.
COCCN1CC2(CCC1=O)CCN(Cc1cc(F)ccc1Cl)CC2 showed a cytotoxicity at 10 µM of 5.29%.
With O=C1NCC2(CCCN(C(=O)c3ccc4c(c3)CCO4)C2)O1 (configuration not stated) the cytotoxicity at 10 µM was 2.32%.
With CC(C)(O)c1cn(C2CCN(C(=O)CCC3CCCC3)CC2)nn1 the cytotoxicity at 10 µM was 1.2%.
In the case of CC(C)CN1CC(c2nc(CCc3ccccc3)n[nH]2)CC1=O (configuration not stated), the cytotoxicity at 10 µM is reported as 6.08%.
For O=S1(=O)CCC(n2nc(COc3ccccc3)nc2-c2cnccn2)C1 (configuration not stated), the cytotoxicity at 10 µM was -4.64%.
Work on O=C(CCCn1cncn1)N1CCC2(CCCNC2=O)C1 (configuration not stated) yielded a cytotoxicity at 10 µM of -3.89%.
In the case of O=C1NCCCC12CCN(Cc1ccc(-c3ccccc3)s1)C2 (configuration not stated), the cytotoxicity at 10 µM is reported as 16.9%.
For CCn1c(C2CCNCC2)nn(CCn2ccc(C)n2)c1=O, the cytotoxicity at 10 µM was 2.6%.
For COC(=O)N1CCCCC1C(=O)N1CCC(c2ccncc2)CC1 (configuration not stated), the cytotoxicity at 10 µM was 11.7%.
Cn1c(CN2CCCC2)nnc1C1CCCN(C(=O)CN2CCCC2)C1 (configuration not stated) showed a cytotoxicity at 10 µM of -1.9%.
COc1ncccc1C(=O)N(C)Cc1nc(-c2ccccn2)no1 gave a cytotoxicity at 10 µM of 3.38%.
With CCS(=O)(=O)c1ncc(CN(C)Cc2ccccn2)n1CCOC the cytotoxicity at 10 µM was -13.3%.
Work on C[C@@H]1CN(C2(C(=O)N3CCOCC3)Cc3ccccc3C2)C[C@H](C)O1 yielded a cytotoxicity at 10 µM of 1.12%.
COc1cc2nc3n(c(=O)c2cc1OC)CCN(C(C)=O)CC3 showed a cytotoxicity at 10 µM of -2.65%.
Work on Cc1nn(C)c(Cl)c1C1CCCN1Cc1noc(C2CC2)n1 (configuration not stated) yielded a cytotoxicity at 10 µM of -1.64%.
Work on OCCn1nccc1C1CCN(CCOc2ccccc2Cl)CC1 yielded a cytotoxicity at 10 µM of -5.04%.
Molecule O=c1[nH]c(CN2CCCC(Cn3cncn3)C2)nc2ccccc12 (configuration not stated) has a cytotoxicity at 10 µM of -12.4%.
Molecule CCn1ccnc1CN1CCN(C(C)C(=O)N2CCCC2)CC1 (configuration not stated) has a cytotoxicity at 10 µM of -3.97%.
For COc1ccc(OC)c(CNC(=O)N2CCC(n3cncn3)CC2)c1, the cytotoxicity at 10 µM was 2.46%.
CCNC(c1cccnc1)c1ccc(F)c(C)c1 (configuration not stated) gave a cytotoxicity at 10 µM of -1.77%.
In the case of COc1ccc(CCC(=O)NC2CCC(O)CC2)cc1OC (configuration not stated), the cytotoxicity at 10 µM is reported as -5.26%.
In the case of Cc1nccn1-c1cc(CNC(=O)CCC2CCCO2)ccn1 (configuration not stated), the cytotoxicity at 10 µM is reported as -3.09%.
Cc1nn(C)c(Cl)c1C1CCCN1C(=O)c1cc[nH]n1 (configuration not stated) showed a cytotoxicity at 10 µM of -5.55%.
Work on CCOc1cccc2c1OCC(C(=O)NS(=O)(=O)c1ccc(C)s1)=C2 yielded a cytotoxicity at 10 µM of -9.02%.
For CCS(=O)(=O)CCN1CCC(N(C)Cc2noc(C(C)C)n2)C1 (configuration not stated), the cytotoxicity at 10 µM was -5.55%.
CCC(O)CN1CCN(C(=O)c2sccc2OC)CC1 (configuration not stated) showed a cytotoxicity at 10 µM of -7.25%.
Work on Cc1n[nH]c(C2CN(C(=O)c3ccnc(C4CC4)n3)CCO2)n1 (configuration not stated) yielded a cytotoxicity at 10 µM of 1.85%.
Molecule Cc1nc(C)n(CC2CCCN(CCC(=O)N3CCCCC3)C2)n1 (configuration not stated) has a cytotoxicity at 10 µM of 3.9%.
For Cn1cnnc1C1CCCN(C(=O)c2ccc3c(c2)OCCCO3)C1 (configuration not stated), the cytotoxicity at 10 µM was 3.66%.
Work on O=C1COC2(CCN(Cc3cccs3)CC2)CN1c1ccsc1 yielded a cytotoxicity at 10 µM of -125%.
Molecule CCS(=O)(=O)N[C@@H]1CN(Cc2cc(C)on2)C[C@@H]2CCCO[C@@H]21 has a cytotoxicity at 10 µM of -6.01%.
For CN1CCc2ncc(CNC(=O)c3cccn3C)n2CC1, the cytotoxicity at 10 µM was 1.27%.
CCn1nnc2c1C(COC)CN(Cc1ccsc1)C2 (configuration not stated) showed a cytotoxicity at 10 µM of 2.3%.
For O=C(NCC1CCC(c2ccnc3ncnn23)CC1)C1CC1 (configuration not stated), the cytotoxicity at 10 µM was 9.17%.
